This is a sample that favours compounds with a hit; in the whole collection about 3.9% have one here.
AHR activator – activators of human aryl hydrocarbon receptor. AHR-responsive luciferase reporter cells, luminescence. activation, % at 5 µM. 320,000 tested, 2.5% active. AID 2796; in the data active = activation above about 47%;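 note: 0% = vehicle wells and 100% = reference agonist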
HIF act – HIF pathway transcriptional activation | U2OS HRE-luciferase reporter, luminescence; normalized: DMSO 0%, desferrioxamine 100% | activation, % at 7.5 µM (by protocol) | 300,000 tested, 0.32% active | AID 1910;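 active = mean activation of at least 10% of the iron chelator positive control signal, with at least half of replicates also reaching 10%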
SR-BI DiI inh – mouse SR-BI HDL lipid transfer inhibition; Q61009; ldlA[mSR-BI] CHO cells, DiI-HDL uptake fluorescence, 3 h; inhibition, % at 12.5 µM; 320,000 tested, 0.96% active; AID 488896;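 active = mean replicate inhibition of at least 70% and a set share of replicates each scoring 70 or more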;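 note: 0% = median of neutral control wells and 100% = median of positive control wells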
ABCB6 inh 2 – inhibitors of human ABC transporter ABCB6 | Q9NP58 | K562-ABCB6 porphyrin accumulation, flow cytometry, 1 h; hits give low values | AID 602162 | 360,000 tested, 0.19% active | fluorescence ratio to DMSO, % at 10 µM;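 active = fluorescence ratio to DMSO below 75%, the collection mean minus 3 SD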;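 note: signal is porphyrin accumulated inside mitochondria; 100% equals median channel fluorescence of DMSO control wells; lower ratio means ABCB6 inhibition with less porphyrin fluorescence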
Target sequence (Q9NP58 whole entry, looked up): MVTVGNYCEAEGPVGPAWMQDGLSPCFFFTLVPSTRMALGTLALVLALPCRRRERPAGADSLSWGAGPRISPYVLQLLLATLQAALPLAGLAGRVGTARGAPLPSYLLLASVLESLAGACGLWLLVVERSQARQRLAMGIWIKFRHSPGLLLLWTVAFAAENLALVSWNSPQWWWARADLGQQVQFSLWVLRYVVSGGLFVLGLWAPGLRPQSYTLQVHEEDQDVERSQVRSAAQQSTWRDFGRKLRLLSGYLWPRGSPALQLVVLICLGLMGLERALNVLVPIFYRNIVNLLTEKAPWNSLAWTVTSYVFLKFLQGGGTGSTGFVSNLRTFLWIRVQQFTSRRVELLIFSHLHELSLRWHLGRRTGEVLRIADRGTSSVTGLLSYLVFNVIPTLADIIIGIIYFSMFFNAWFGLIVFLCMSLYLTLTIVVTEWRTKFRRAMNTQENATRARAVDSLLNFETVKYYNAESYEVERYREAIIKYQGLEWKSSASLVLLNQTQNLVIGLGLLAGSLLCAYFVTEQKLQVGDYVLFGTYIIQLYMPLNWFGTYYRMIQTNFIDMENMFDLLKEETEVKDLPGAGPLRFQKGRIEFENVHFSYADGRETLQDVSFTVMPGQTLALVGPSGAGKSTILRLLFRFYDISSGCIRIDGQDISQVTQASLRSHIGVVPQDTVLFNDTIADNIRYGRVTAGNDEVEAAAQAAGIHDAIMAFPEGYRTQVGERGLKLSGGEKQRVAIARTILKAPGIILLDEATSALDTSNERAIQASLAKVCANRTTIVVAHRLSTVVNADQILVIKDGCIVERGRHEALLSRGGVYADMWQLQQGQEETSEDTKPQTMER
GAA850 FXN act – frataxin GAA850 promoter activation; activation, % at 6 µM; 360,000 tested, 0.56% active; HEK293 lucGAA850 FXN promoter luciferase reporter, 24 h; percent of 10 µM SAHA response;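 active = activation above the average of all compounds screened plus 3 SD, cutoff fixed separately per campaign, cut at about 7.5% in these data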;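 note: 0% = DMSO wells and 100% = 10 µM SAHA wells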
SR-BI DiI-HDL act – SR-BI HDL lipid transfer activation; 320,000 tested, 0.096% active; AID 504775; activation, % at 12.5 µM; CHO ldlA[mSR-BI] cells, DiI-HDL uptake fluorescence, 3 h; 100 = double the neutral-control signal;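 active = mean replicate activation of at least 60% and every replicate at or above 60%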;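 note: 0% = median plate neutral-control signal and 100% = twice that signal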
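Test system: SR-BI-overexpressing, LDLR-lacking CHO cells; Medium: Ham's F12 with 0.5% BSA, HEPES 25 mM, pH 7.4; Schedule: 3 h, 37 °C; Technique: bottom-read fluorescence, 550/595 nm.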
The depositor's hits bear a star; / = no result given.

SMILES	AHR activator	HIF act	SR-BI DiI inh	ABCB6 inh 2	GAA850 FXN act	SR-BI DiI-HDL act
C/C(=N\NC(=O)c1cc2c(s1)CCC(C)C2)c1ccc[nH]1 (configuration not stated)	40.1	/	3.2	93.0	3.1	-3.2
COc1cc(NC(=O)c2ccc(OC)c([N+](=O)[O-])c2)ccc1NC(=O)c1ccco1	50.3*	0.0	41.6	95.0	1.5	-41.6
CCOC(=O)c1c(C)n(CCOc2ccccc2)c2ccc(O)cc12	51.0*	1.8	40.7	99.0	2.6	-40.7
COc1ccccc1N1CCN(C/C=C/c2ccc(N(C)C)cc2)CC1	-0.4	-0.2	/	/	/	/
O=C(Nc1nccs1)C(Br)C(Br)c1ccccc1 (configuration not stated)	51.5*	2.0	26.9	91.0	-2.0	-26.9
COc1nc(N)nc(N2CCOCC2)n1	4.3	1.5	-12.2	93.0	1.1	12.2
Nn1c(SCC(=O)Nc2ccc(F)cc2)nnc1-c1ccccn1	48.1*	0.0	5.1	96.0	-2.4	-5.1
CCOC(=O)c1ccc(N=c2sc(C(=O)OC)cc(=O)n2CCCN2CCOCC2)cc1	-0.8	-0.3	-4.0	102.0	1.1	4.0
O=C(N/N=C(\c1ccccc1)c1ccccn1)c1ccccc1Cl	11.6	46.6*	33.2	93.0	6.0	-33.3
COc1ccc2nc(C)cc(N/N=C/c3cccc(OC)c3O)c2c1	111.4*	-3.2	-11.2	104.0	1.0	11.2
CCn1c(O)c(N=NC(=S)NCC2CCCO2)c2ccccc21 (configuration not stated)	20.0	-0.1	-5.2	96.0	0.1	5.2
CC[C@@]1(O)C(=O)OCc2c1cc1n(c2=O)Cc2cc3c(N)cccc3nc2-1	-6.3	17.0*	-11.8	100.0	-12.3	11.8
O=C(CNC(=O)c1ccccn1)N/N=C/c1ccc2c(c1)OCO2	67.7*	0.2	-0.9	96.0	2.4	0.9
COc1ccc(CN(C)CC(=O)Nc2ccc(N3CCOCC3)cc2)cc1OC	23.2	-0.7	-21.0	93.0	3.6	21.0
COCCn1c(NC(=S)NC(=O)C23CC4CC(CC(C4)C2)C3)cc(=O)[nH]c1=O	-2.6	0.0	/	96.0	12.0*	/
COc1ccc(NS(=O)(=O)c2ccc(NC(=S)NC(=O)c3ccc(Br)cc3)cc2)nn1	2.2	-0.3	-8.0	98.0	0.1	8.0
O=C(NNS(=O)(=O)c1ccc(Cl)cc1)c1cc(-c2ccccc2)n[nH]1	12.1	-0.1	-6.1	100.0	1.2	6.1
CN(CC(=O)Nc1ccccc1Br)C(=O)c1cccc(S(=O)(=O)N2CCc3ccccc32)c1	/	/	81.8*	96.0	-0.1	-81.8
Cc1ccc(S(=O)(=O)Nc2cc(C(C(=O)OC(C)C)C(=O)C(F)(F)F)c(O)c3ccccc23)c(C)c1 (configuration not stated)	48.0*	-0.3	2.7	97.0	0.8	-2.7
CC1(O)CC(c2ccc(Cl)cc2)=NN1C(=O)c1ccc(Cl)cc1 (configuration not stated)	8.2	-0.1	28.8	99.0	-0.3	-28.8
NNC(=O)c1cccc(COc2ccccc2Br)c1	-6.2	3.2	55.2	88.0	3.0	-55.2
CC(C)c1ccc(C(O)Cc2nc3ccccc3n2C)cc1 (configuration not stated)	70.1*	1.7	11.5	102.0	-0.6	-11.5
CCOC(=O)[C@@H]1[C@H]2COc3ccccc3[C@@H]2N2C(=O)N(c3ccc(Br)cc3)C(=O)[C@]12C	0.3	/	2.8	97.0	1.7	-2.8
COc1cc(C(=O)N2CCCCCCC2)ccc1OC1CCN(C(C)=O)CC1	-0.3	0.2	5.0	97.0	3.2	-5.0
Cc1ccc(-c2nn(-c3cccc(F)c3)cc2CNCc2cccnc2)o1	3.0	1.9	-9.5	111.0	0.5	9.5
SMILES	AHR activator	HIF act	SR-BI DiI inh	ABCB6 inh 2	GAA850 FXN act	SR-BI DiI-HDL act
COc1ccc(N2C(=O)CC(N(CCc3ccc(S(N)(=O)=O)cc3)C(=S)Nc3ccccc3)C2=O)cc1 (configuration not stated)	0.9	-0.6	-13.0	93.0	0.3	13.0
Clc1ccccc1-c1csc(Nc2cccnc2)n1	68.3*	2.3	40.8	89.0	1.1	-40.8
CCC(=O)Nc1cc(=O)[nH]c2nc(-c3ccc(Cl)cc3)nn12	74.1*	-0.4	/	92.0	2.1	/
CCn1c(-c2cccnc2Cl)nc2cc(Cl)c(Cl)cc21	51.8*	1.2	8.3	99.0	5.2	-8.3
O=C(N/N=C/c1ccccn1)c1ccc([N+](=O)[O-])cc1	5.7	2.6	8.8	101.0	-0.6	-8.8
Cn1c(=O)c([N+](=O)[O-])c(NCc2ccccc2Cl)c2ccccc21	45.1	-0.8	-11.6	102.0	-0.2	11.6
COCCn1c(SCC(=O)Nc2ccc(F)cc2)nc2c([nH]c3ccccc32)c1=O	13.7	0.1	7.1	106.0	0.4	-7.1
Cc1ccc(S(=O)(=O)N(C)C[C@H]2OCc3cn(nn3)CCCC(=O)N([C@H](C)CO)C[C@@H]2C)cc1	/	/	/	99.0	-1.4	/
CCNC(=O)NC(=O)C(C)OC(=O)c1oc2ccc(OCC)cc2c1C (configuration not stated)	2.5	-0.4	9.6	106.0	0.6	-9.6
Cc1ccc(NC(=O)c2ccc(Cl)c(S(=O)(=O)NCC3CCCO3)c2)c(O)c1 (configuration not stated)	62.0*	-23.8	14.4	106.0	2.9	-14.4
Cc1[nH]c(=O)c(C(=O)c2ccccc2O)cc1C(=O)O	-0.5	-0.2	-20.9	100.0	2.3	20.9
COc1ccccc1/C=C/C(=O)Nc1cccnc1	58.0*	1.8	6.6	91.0	1.2	-6.6
CN(C)c1ccc(C2CC(=O)OC3=C2C(=O)CC(C)(C)C3)cc1 (configuration not stated)	-1.0	-0.1	-67.6	105.0	1.8	67.6*
CC(Sc1nnc(NCc2ccccc2)s1)C(=O)Nc1ccc2c(c1)C(=O)c1ccccc1C2=O (configuration not stated)	50.0*	1.7	61.8	107.0	-7.0	-61.9
Cc1cc(NS(=O)(=O)c2ccc(Nc3nc(-c4ccc(O)cc4)cs3)cc2)no1	60.1*	0.2	-10.4	92.0	1.9	10.4
CNc1nc(N)c([N+](=O)[O-])c(Nc2cccc(F)c2)n1	15.7	0.1	9.2	82.0	4.2	-9.2
Cc1ccc(C(=O)Nc2ncn[nH]2)cc1	15.6	1.2	-3.3	97.0	0.9	3.3
COc1cc(/C=N/NC(=O)c2ccccc2O)ccc1OCC(=O)Nc1ccccc1	7.8	2.2	17.2	96.0	2.9	-17.2
COc1ccc(NC(=O)NNC(=O)c2cc3ccccc3cc2O)cc1	14.3	-0.1	96.2*	103.0	-0.9	/
O=C(Nc1cccs1)Nc1ccccc1Br	57.5*	0.7	-1.2	90.0	2.2	1.2
Nc1nonc1-n1nnc(C(=O)N/N=C/c2ccccc2F)c1-c1cccs1	11.7	-0.2	74.4*	102.0	0.0	-74.4
COc1ccc(C(=O)NNC(=O)CN(C)S(=O)(=O)c2ccc(Cl)cc2)c(OC)c1OC	4.2	-0.1	3.5	99.0	-1.5	-3.5
CC1CCN(c2ccccc2NC(=O)c2ccc(F)cc2)CC1	-0.9	-1.2	26.0	91.0	0.8	-26.0
COc1cccc(-c2nc3ccccc3s2)c1O	16.4	-0.1	13.4	103.0	6.8	-13.4

From PubChem
